Active and inactive are the calls of the source. The rule behind the calls is not given here.
Legend:
[1] = Toxicity in Balb/c mouse xenografted with human KBtax cells assessed as serum BUN level at 8 mg/kg, ip administered 3 times per week and measured after 21 days (reference value: 17.8 +/-1.1 mg/dl); type: organism-based; settings: in vivo, 504 h
[2] = Toxicity in Balb/c mouse xenografted with human KBtax cells assessed as serum ALT level at 8 mg/kg, ip administered 3 times per week and measured after 21 days (reference value: 32.7 +/- 4.8 IU/L); type: organism-based; settings: in vivo, 504 h
[3] = test system: NCI-H1975; experiment: Induction of apoptosis in human NCI-H1975 cells assessed as PARP cleavage at 25 to 50 nM after 24 hrs by immunoblotting analysis; type: functional, cell-based
[4] = test system: MDA-MB-231; experiment: Antitumour activity against human MDA-MB-231 cells xenografted in Balb/c mouse assessed as tumour size at 4 mg/kg, ip administered three times per week and measured on day 35 (reference value: 218 +/- 20.9 mm3); type: functional
Outline: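 MDA-MB-231 tumours established in the right flank of 6-week-old BALB/c nude mice. Compound dissolved in DMSO was given ip three times weekly, with a DMSO vehicle group. Tumour volume calculated as 0.5W²L, measured before each dose and compared on day 35.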

[5] = test system: NCI-H1975; experiment: Induction of apoptosis in human NCI-H1975 cells assessed as increase in p-HH3 expression at 25 to 50 nM after 24 hrs by immunoblotting analysis; type: functional, cell-based
[6] = test system: MOLT-4; experiment: Antiproliferative activity against human MOLT4 cells assessed as reduction in cell viability after 72 hrs by MTS assay; type: functional, cell-based; settings: MOLT-4, 72 h
Outline: (§1)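 Cells plated at 2000/well, cultured overnight, then exposed to a range of compound concentrations for 72 h. MTS reagent added for 1–4 h at 37 °C and absorbance read at 490 nm. Cultured in RPMI 1640 or DMEM with 10% heat-inactivated FBS under 5% CO2. Data are the mean of three determinations.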

[7] = test system: SAS; experiment: Antiproliferative activity against human SAS cells assessed as reduction in cell viability after 72 hrs by MTS assay; type: functional, cell-based; outline: as §1
[8] = test system: CL1-0; experiment: Induction of mitotic arrest in human CL1-0 cells assessed as cyclin A expression at 20 to 40 nM after 24 hrs by immunoblotting analysis; type: functional, cell-based
[9] = test system: HT-29; experiment: Antiproliferative activity against human HT-29 cells assessed as reduction in cell viability after 72 hrs by MTS assay; type: functional, cell-based; settings: HT-29, 72 h; outline: as §1
[10] = test system: NCI-H1975; experiment: Induction of mitotic arrest in human NCI-H1975 cells assessed as increase in phospho-histone H3 expression at 40 to 80 nM after 24 hrs by immunoblotting analysis; type: functional, cell-based
[11] = molecular target: Tubulin (Sus scrofa) (UniProt P02554+P02550); experiment: Inhibition of porcine tubulin at 5 uM in presence of GTP measured every minute for 1 hr by microplate reader analysis; type: protein assay
[12] = test system: PC-3; experiment: Antiproliferative activity against human PC3 cells assessed as reduction in cell viability after 72 hrs by MTS assay; type: functional, cell-based; settings: PC-3, 72 h; outline: as §1
[13] = test system: CL1-0; experiment: Induction of apoptosis in human CL1-0 cells assessed as PARP cleavage at 20 nM by immunoblotting analysis; type: functional, cell-based; settings: TDE = time-dependent effect
[14] = test system: NCI-H1975; experiment: Cell cycle arrest in human NCI-H1975 cells assessed as increase in cell population at G2/M phase after 24 hrs by propidium iodide-staining based flow cytometry; type: functional
Outline: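 Cells treated for 24 h, then trypsinized and fixed overnight in ice-cold 70% ethanol. Stained for 30 min with propidium iodide (10 µg/mL) plus RNase (20 µg/mL), and DNA content measured by flow cytometry. Mean ± SD.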

[15] = test system: NCI-H1975; experiment: Induction of apoptosis in human NCI-H1975 cells assessed as cleaved caspase 3 expression at 40 nM by immunoblotting analysis; type: functional, cell-based; settings: TDE = time-dependent effect
[16] = molecular target: T1, Tubulin (Homo sapiens) (UniProt P68371+Q9H4B7+P0DPH7+P68366+Q13509+Q71U36+P04350+Q3ZCM7+P07437+P68363+Q9BQE3+Q6PEY2+Q13885+Q9BVA1+Q9BUF5); experiment: Inhibition of microtubule polymerization in human NCI-H1975 cells at 40 nM after 1 hr followed by exposure to cold and measured at 5 to 60 mins immunofluorescence based assay; type: cell-based
Outline: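 H1975 cells pretreated with 40 nM for 1 h, held cold for 30 min, then returned to 37 °C for varying times. Fixed and stained for α-tubulin by immunofluorescence with DAPI counterstain, then imaged by confocal microscopy.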

[17] = test system: CL1-0; experiment: Induction of apoptosis in human CL1-0 cells assessed as cleaved caspase 3 expression at 20 nM by immunoblotting analysis; type: functional, cell-based; settings: TDE = time-dependent effect
[18] = molecular target: T1, Tubulin (Homo sapiens); experiment: Induction of microtubule depolymerization in human NCI-H1975 cells at 40 nM after 6 hrs by DAPI staining based DAPI staining based confocal microscopic analysis; type: cell-based
Outline: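 Cells exposed for 6 h, fixed in 3.7% paraformaldehyde, permeabilized with 0.1% Triton X-100. Stained with anti-α-tubulin (1:1000) overnight at 4 °C, FITC secondary 1 h at 37 °C, nuclei counterstained with DAPI. Imaged by confocal laser scanning microscopy.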

Sequence of Tubulin (Sus scrofa) (P02550 whole entry, looked up): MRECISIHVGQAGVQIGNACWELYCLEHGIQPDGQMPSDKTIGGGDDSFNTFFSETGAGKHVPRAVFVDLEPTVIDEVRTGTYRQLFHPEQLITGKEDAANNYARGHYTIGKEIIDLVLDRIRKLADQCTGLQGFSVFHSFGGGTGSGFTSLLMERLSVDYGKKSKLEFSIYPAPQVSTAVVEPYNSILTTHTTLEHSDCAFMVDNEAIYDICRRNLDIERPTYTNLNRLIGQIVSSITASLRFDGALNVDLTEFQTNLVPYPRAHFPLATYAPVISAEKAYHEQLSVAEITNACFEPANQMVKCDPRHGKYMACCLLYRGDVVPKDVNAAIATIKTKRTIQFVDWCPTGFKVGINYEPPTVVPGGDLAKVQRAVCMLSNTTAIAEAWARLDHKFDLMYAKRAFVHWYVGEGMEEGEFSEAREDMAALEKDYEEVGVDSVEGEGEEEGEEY
Sequence of Tubulin (Sus scrofa) (P02554 whole entry, looked up): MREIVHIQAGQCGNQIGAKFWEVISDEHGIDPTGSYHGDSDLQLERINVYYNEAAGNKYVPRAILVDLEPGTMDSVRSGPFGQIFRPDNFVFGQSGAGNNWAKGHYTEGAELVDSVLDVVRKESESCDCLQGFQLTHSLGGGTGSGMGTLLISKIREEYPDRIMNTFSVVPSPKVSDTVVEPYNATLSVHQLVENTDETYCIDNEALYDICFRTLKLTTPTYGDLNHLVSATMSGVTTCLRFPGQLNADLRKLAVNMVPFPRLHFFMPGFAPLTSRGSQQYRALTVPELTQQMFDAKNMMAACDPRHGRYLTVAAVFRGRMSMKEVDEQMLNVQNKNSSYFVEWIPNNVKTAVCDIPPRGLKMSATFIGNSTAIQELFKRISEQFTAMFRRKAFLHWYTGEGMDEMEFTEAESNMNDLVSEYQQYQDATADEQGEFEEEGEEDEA

IC50 [6]	IC50 [9]	tubulin inhibition call (active/not active) [11]	IC50 [12]	Activity [16]	Activity [18]	Compound	Activity [1]	Activity [2]	Activity [3]	Activity [4]	Activity [5]	IC50 [7]	Activity [8]	Activity [10]	Activity [13]	Activity [14]	Activity [15]	Activity [17]
–	–	–	–	–	–	CCOC(=O)c1ccc2[nH]c(-c3cccc(F)c3)cc(=O)c2c1	18.2 mg/dL	64 IU/L	Active	105 mm3	Active	–	–	–	–	–	–	–
38 nM	48 nM	Active	45 nM	Active	Active	CCOC(=O)c1ccc2nc(-c3ccccc3)cc(O)c2c1	–	–	–	–	–	78 nM	inactive	Active	Tde	Dose-dependent effect	Tde	Tde
